Key:
[1] = system: IgD2 domain from human VEGFR-3; assay: VEGF-C binding to recombinant VEGFR-3 IgD2; conditions: synthetic peptide added; FLISA, duplicate wells
[2] = system: IgD2-3 domains from human VEGFR-3; assay: VEGF-C binding to recombinant VEGFR-3 IgD2-3; conditions: synthetic peptide added; FLISA, duplicate wells
human FGFR-1 = assay: growth factor binding assay; conditions: FGF-1 20 ng/ml; peptide 100 μg/ml; FLISA, duplicate wells
Procedure, shortened: (§1)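 Human FGFR-1 or PDGFR-β coated at 200 ng per well in PBS overnight at 4°C and blocked. Wells incubated with human FGF-1 or PDGF-BB (each 20 ng/ml) in PBS with 10% (v/v) DMSO and 10% blocking buffer, with or without peptide (100 μg/ml). Bound ligand detected with goat antiserum (1:200), then IRDye 680LT anti-goat, by infrared fluorescence. Duplicate wells; ANOVA with Tukey.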

human PDGFR-β = assay: growth factor binding assay; conditions: PDGF-BB 20 ng/ml; peptide 100 μg/ml; FLISA, duplicate wells
Procedure, shortened: as §1

human VEGFR-1 [3] = assay: FLISA binding assay, NRP-1 to VEGFR-1; conditions: human NRP-1; peptide 100 μg/ml; FLISA, duplicate wells
Procedure, shortened: (§2)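 Human VEGFR-1 extracellular domain coated at 200 ng per well in PBS overnight at 4°C, then blocked with Odyssey blocking buffer. Wells incubated with NRP-1 or NRP-2 in PBS with 10% (v/v) DMSO and 10% blocking buffer, with or without peptide (100 μg/ml). Bound NRP detected with goat anti-NRP-1 or anti-NRP-2 serum (1:100), then IRDye 680LT anti-goat, by infrared scanning. Duplicate wells; ANOVA with Tukey.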

human VEGFR-1 [4] = assay: FLISA binding assay, NRP-2 to VEGFR-1; conditions: rat NRP-2; peptide 100 μg/ml; FLISA, duplicate wells
Procedure, shortened: as §2

[5] = presence in the vitreous humor after topical application; format: in vivo; conditions: applied topically
[6] = solubility in Matrigel compared to aqueous media; format: physicochemical

WVCSGG
inhibition of VEGF-C binding to IgD2 [1]: both prevented binding of VEGF-C to IgD2 and IgD2-3 | inhibition of VEGF-C binding to IgD2-3 [2]: both prevented binding of VEGF-C to IgD2 and IgD2-3 | effect on binding of basic human FGF to FGFR-1α (human FGFR-1): no effect | effect on binding of PDGF-BB to PDGFR-β (human PDGFR-β): no effect | effect on NRP-1 interaction with VEGFR-1 (human VEGFR-1 [3]): not affected by peptide PCAIWF or WVCSGG | effect on NRP-2 interaction with VEGFR-1 (human VEGFR-1 [4]): not affected by peptide PCAIWF or WVCSGG | presence in the vitreous humor after topical application [5]: not found in the vitreous humor if applied topically to the retina | solubility in Matrigel [6]: fairly soluble in Matrigel compared to aqueous media
